From ChEMBL document CHEMBL1122201, “Carboxyimamidate, a low-molecular-weight polyelectrolyte with antitumor properties and low toxicity” (1982)
Several values for one entry are separate records, joined by “and”; a condition that tells them apart may be missing. Equal values may be shown once.

Assays:
[1] = system: Mus musculus; experiment: Average proportion of total treated mice without palpable tumors was determined in the subcutaneous Lewis Lung Carcinoma model at a dose of 100-125 (mg/kg)/day; type: functional
In short: (§1)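 Sc-implanted Lewis lung carcinoma in mice, groups of 10. Agent dissolved in sterile saline and given daily on days 1-5, 1-8 or 1-10, ip or sc (0.5 mL/mouse). Each experiment had 3 or 4 untreated control groups of 10. The read-out was the average proportion of treated mice without palpable tumor on day 14, pooled over independent experiments as mean ± SE.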

[2] = system: Mus musculus; experiment: Average proportion of total treated mice without palpable tumors was determined in the subcutaneous Lewis Lung Carcinoma model at a dose of 900-1000 (mg/kg)/day; type: functional; in short: as §1
[3] = system: Mus musculus; experiment: Percent increase of mean life span of treated groups relative to the mean of the untreated control groups in the subcutaneous Lewis Lung Carcinoma model at a dose of 100-125 mg/kg/day; type: functional
In short: (§2)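 Lewis lung carcinoma model in mice, groups of 10. Dosing daily on days 1-5, 1-8 or 1-10, ip or subcutaneous. Dose ranges pooled from nine independent experiments run at different levels. ILS is the percent increase in mean life span, excluding cures, over the mean of 3 or 4 untreated control groups of 10. Survivors scored at day 60.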

[4] = system: Mus musculus; experiment: Percent increase of mean life span of treated groups relative to the mean of the untreated control groups in the subcutaneous Lewis Lung Carcinoma model at a dose of 1200-1500 (mg/kg)/day; type: functional; in short: as §2
[5] = system: Mus musculus; experiment: Percent increase of mean life span of treated groups relative to the mean of the untreated control groups in the subcutaneous Lewis Lung Carcinoma model at a dose of 158-251 (mg/kg)/day; type: functional; in short: as §2
[6] = system: Mus musculus; experiment: Percent increase of mean life span of treated groups relative to the mean of the untreated control groups in the subcutaneous Lewis Lung Carcinoma model at a dose of 2400-2512 (mg/kg)/day; type: functional; in short: as §2
[7] = system: Mus musculus; experiment: Percent increase of mean life span of treated groups relative to the mean of the untreated control groups in the subcutaneous Lewis Lung Carcinoma model at a dose of 300-400 (mg/kg)/day; type: functional; in short: as §2
[8] = system: Mus musculus; experiment: Percent increase of mean life span of treated groups relative to the mean of the untreated control groups in the subcutaneous Lewis Lung Carcinoma model at a dose of 500-600 (mg/kg)/day; type: functional; in short: as §2
[9] = system: Mus musculus; experiment: Percent increase of mean life span of treated groups relative to the mean of the untreated control groups in the subcutaneous Lewis Lung Carcinoma model at a dose of 62-75 (mg/kg)/day; type: functional; in short: as §2
[10] = system: Mus musculus; experiment: Percent increase of mean life span of treated groups relative to the mean of the untreated control groups in the subcutaneous Lewis Lung Carcinoma model at a dose of 900-1000 (mg/kg)/day; type: functional; in short: as §2
[11] = species on record: Mus musculus; experiment: Increase in mean life span was measured against EMT6 mammary carcinoma cells; type: functional
In short: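 EMT6 given as sc trochar implants in C3H mice, groups of 10. Drug given ip in sterile saline, 0.5 mL/mouse, at or below the maximally tolerated dose for the schedule. Mean life span excludes long-term tumor-free survivors. Animals held 60 days after implantation; Student's t test against untreated controls.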

[12] = species on record: Mus musculus; experiment: Increase in mean life span was measured against Gardner lymphosarcoma cells; type: functional
In short: (§3)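 10^6 Trypan blue-excluding cells implanted ip (P815 sc) in groups of 10 mice: B6D2F1 for L5178Y and P815, BALB/c for ADJ-PC6, C3H for Gardner. Drug given ip in sterile saline, 0.5 mL/mouse, at or below the maximally tolerated dose for the schedule. ILS excludes long-term tumor-free survivors. Animals held 60 days; Student's t test against untreated controls.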

[13] = species on record: Mus musculus; experiment: Increase in mean life span was measured against L5178 Y leukemia cells; type: functional; in short: as §3
[14] = species on record: Mus musculus; experiment: Increase in mean life span was measured against M5076 ovarian tumor; type: functional
In short: (§4)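 Tumor brei, 10%, 0.5 mL, implanted sc in groups of 10 mice: CD2F1 for Nettesheim and Madison, B6D2F1 for M5076. M5076 also implanted ip with the same inoculum; Madison im at 0.2 mL. Drug given ip in saline, 0.5 mL/mouse, at or below the maximally tolerated dose. ILS excludes long-term survivors. Animals held 60 days; t test.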

[15] = species on record: Mus musculus; experiment: Increase in mean life span was measured against M5076 ovarian tumor cells; type: functional; in short: as §4
[16] = species on record: Mus musculus; experiment: Increase in mean life span was measured against Madison 109 lung carcinoma cells; type: functional, M109; in short: as §4
[17] = species on record: Mus musculus; experiment: Increase in mean life span was measured against Nettesheim lung carcinoma cells; type: functional; in short: as §4
[18] = species on record: Mus musculus; experiment: Increase in mean life span was measured against colon carcinoma; type: functional
[19] = species on record: Mus musculus; experiment: Increase in mean life span was measured against colon carcinoma 26; type: functional
In short: (§5)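 Colon carcinoma 26: 0.5 mL of 1% brei implanted sc or ip in groups of 10 CD2F1 mice. Drug given ip in sterile saline, 0.5 mL/mouse, at or below the maximally tolerated dose for the schedule. Mean life span excludes long-term tumor-free survivors. Animals held 60 days; Student's t test against untreated controls.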

[20] = species on record: Mus musculus; experiment: Increase in mean life span was measured against colon carcinoma 26 cells; type: functional, Colon 26; in short: as §5
[21] = system: Mus musculus; experiment: Average proportion of total treated mice without palpable tumors was determined in the subcutaneous Lewis Lung Carcinoma model at a dose of 1200-1500 (mg/kg)/day; type: functional; in short: as §1
[22] = system: Mus musculus; experiment: Average proportion of total treated mice without palpable tumors was determined in the subcutaneous Lewis Lung Carcinoma model at a dose of 158-251 (mg/kg)/day; type: functional; in short: as §1
[23] = system: Mus musculus; experiment: Average proportion of total treated mice without palpable tumors was determined in the subcutaneous Lewis Lung Carcinoma model at a dose of 2400-2512 (mg/kg)/day; type: functional; in short: as §1
[24] = system: Mus musculus; experiment: Average proportion of total treated mice without palpable tumors was determined in the subcutaneous Lewis Lung Carcinoma model at a dose of 300-400 (mg/kg)/day; type: functional; in short: as §1
[25] = system: Mus musculus; experiment: Average proportion of total treated mice without palpable tumors was determined in the subcutaneous Lewis Lung Carcinoma model at a dose of 500-600 (mg/kg)/day; type: functional; in short: as §1
[26] = system: Mus musculus; experiment: Average proportion of total treated mice without palpable tumors was determined in the subcutaneous Lewis Lung Carcinoma model at a dose of 62-75 (mg/kg)/day; type: functional; in short: as §1
[27] = system: Mus musculus; experiment: Proportion of survivors was determined on the 60th day at a dose of 100-125 mg/kg/day; type: functional; in short: as §2

## CC(c1ccccc1)C1C(=O)NC(=O)C1CCC(C(N)=O)C(CCC(CC(=O)O)C(N)=O)C(=O)O.N.N (configuration not stated)
[1]
  Average proportion: 0.1
[2]
  Average proportion: 0.47
[3]
  ILS: 12%
[4]
  ILS: 24%
[5]
  ILS: 15%
[6]
  ILS: -28%
[7]
  ILS: 17%
[8]
  ILS: 15%
[9]
  ILS: 12%
[10]
  ILS: 19%
[11]
  ILS: 13%
[12]
  ILS: 4%
[13]
  ILS: 5%
[14]
  ILS: 20%
[15]
  ILS: 40%
[16]
  ILS: 27% and 23% and 20%
[17]
  ILS: 6%
[18]
  ILS: 14%
[19]
  ILS: 22%
[20]
  ILS: 48% and 31% and 75%
[21]
  Average proportion: 0.48
[22]
  Average proportion: 0.14
[23]
  Average proportion: 0.6
[24]
  Average proportion: 0.27
[25]
  Average proportion: 0.29
[26]
  Average proportion: 0.08
[27]
  Proportion of survivors: 0.04
